EphB4 ephrin blk: blocks human EphB4 binding to ephrin-B2; AID 720; 97,000 compounds, 0.15% hits; inhibition, % at 7 µM; EphB4 LBD / TNYL-RAW-Alexa532 peptide, fluorescence polarization;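 active = inhibition above the screen-wide mean inhibition plus 3 SD, cut at about 15% in these data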;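 also: 0% = DMSO wells and 100% = excess unlabeled TNYL-RAW peptide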
FAK blocker: blocks human focal adhesion kinase activity; Q05397; biochemical FAK kinase activity assay; inhibition, %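 (tested at 7 µM)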; 97,000 compounds, 0.84% hits; AID 727; in the data active = inhibition above about 19%;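 also: 0% = DMSO and 100% = reference compound high control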
Rev-RRE block: inhibitors of HIV-1 Rev-RRE RNA interaction | P05866 | Rev peptide-RRE RNA binding, FRET | inhibition, % at 8 µM | 97,000 compounds, 0.79% hits;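 active = inhibition above the screen-wide mean plus 3 SD, cut at about 35% in these data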;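 also: 0% = median DMSO wells and 100% = median Neomycin B control wells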
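Probe or stimulus: fluorescein-Rev peptide as binding partner; assay system: Cy5-tagged RRE RNA duplex with fluorescein-tagged Rev peptide; timing: 5 min compound–RNA preincubation, then 15 min with peptide, 25 °C; medium: HEPES pH 7.5 buffer with KCl, MgCl2, NaCl and EDTA; signal: fluorescein-to-Cy5 FRET, 480 nm excitation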
LYP inh 2: inhibitors of human LYP (PTPN22) phosphatase | Q9Y2R2 | recombinant LYP catalytic domain, DiFMUP fluorescence | inhibition, % at 2 µM | 96,000 compounds, 0.21% hits;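 active = inhibition at 2 µM at or above a set limit, the screen mean plus 3 SD, cut at about 24% in these data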;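 also: 0% = DMSO with enzyme and 100% = enzyme fully blocked by orthovanadate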
PTPN22 act: LYP (human) phosphatase activation | Q9Y2R2 | recombinant LYP, DiFMUP fluorescence; 0 = plate median, 100 = signal doubled | activation, % at 2 µM | 96,000 compounds, 0.11% hits | AID 697;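 active = activation at 2 µM above a set limit, the mean plus 5 SD, cut at about 37% in these data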
An asterisk follows results filed as active; [ ] = remark or other dose. An excerpt weighted towards active compounds, which were near 1.9% of everything screened.

SMILES	EphB4 ephrin blk	FAK blocker	Rev-RRE block	LYP inh 2	PTPN22 act
COC(=O)c1ccc(-c2sc3nc(N4CCOCC4)c4c(c3c2N)CCCC4)o1	-1	2	85*	-6	2
O=C(Nc1cccn(Cc2c(Cl)cccc2Cl)c1=O)c1ccccc1Cl	-1	-1	10	-1	3
O=C(c1ccccc1)c1nc[nH]c1C(=O)Nc1ccccc1	2	-3	2	10	-8
CCCCCCCCC(=O)N/N=C(\C)c1cccnc1	-1	2	11	6	-5
Cc1nnc(NC(=O)CSCc2ccccc2)s1	1	-1	8	-36	35
O=C(O)c1nc(N2CCCC2)ncc1Cl	-2	1	13	-3	3
CN(C(=O)N1CCN(c2ccccn2)CC1)c1ccccc1	15*	7	7	-1	0
COc1ccc(C2C=C(c3ccc(Cl)cc3)Nc3nc(NC(C)=O)nn32)cc1 (configuration not stated)	0	-2	78*	-1	2
CC(C)c1ccc(-c2nc(N3CCCCCC3)nc3n[nH]c(N)c23)cc1	2	2	20	5	-4
COc1ccc(N2CCN(c3nc(=S)n(-c4ccccc4)c(C)c3C(C)=O)CC2)cc1	6	5	40*	3	-5
CC(NC(=O)Cn1cc(C(=O)C2CC2)c2ccccc21)c1ccccc1 (configuration not stated)	2	-4	1	-4	9
Cc1cc2c(cc1C)NC(c1c(C)n(C)n(-c3ccccc3)c1=O)C1=C(CC(C)(C)CC1=O)N2 (configuration not stated)	5	-3	107*[fluorescence artefact?]	6	-4
NC(=O)C[n+]1cccc2ccccc21	0	2	37*	-6	12
CCN1CC=C2C(C#N)=C(N)C(C#N)(C#N)[C@H](c3cccc(OC)c3OC)[C@H]2C1	-8	2	65*	1	0
CC1=CC(c2ccc(Cl)cc2)n2nc(NC(=O)c3ccccc3)nc2N1 (configuration not stated)	1	-2	-4	-3	5
N#CC1=C(N)SC(N)=C(C#N)C1Cc1ccccc1	14	1	47*	-8	6
CNC(=O)Cn1nc(C)c2ccccc2c1=O	-2	3	7	-2	2
CC(O)c1cccc(NC(=O)CCC(=O)O)c1 (configuration not stated)	19*	0	0	9	-8
O=C(N/N=C/c1ccncc1)c1cc([N+](=O)[O-])cc([N+](=O)[O-])c1O	19*	4	5	46*	-44
COc1ccc(N=NC2=C(O)CC(C)(C)CC2=O)c(OC)c1	2	-2	59*	3	-4
CSc1nnc(Nc2ccccc2C)s1	-6	1	3	-2	-1
CC1CCC(NC(=O)c2ccc3nc[nH]c3c2)CC1 (configuration not stated)	2	-3	1	-2	6
CC1=CC(C#N)(C#N)C(C#N)(C#N)C(c2ccccc2)N1 (configuration not stated)	5	4	52*	4	-2
CCN(CC)c1ccc2cc(-c3nnc(-c4ccc(Br)cc4)o3)c(=O)oc2c1	-3	2	140*[fluorescence artefact?]	19	-19
Cc1ccc2c(CN3CCCc4ccccc43)cc(=O)oc2c1C	2	-8	57*	0	-3
SMILES	EphB4 ephrin blk	FAK blocker	Rev-RRE block	LYP inh 2	PTPN22 act
CCc1nc(SCC(=O)Nc2cccc(C(F)(F)F)c2)c2c(=O)n(C)c(=O)n(C)c2n1	-2	0	4	5	-5
O=C1C(C2=C(O)c3ccccc3C2=O)=Nc2ccccc21	-5	10	13	-14	12
CC(=O)Nc1ccc(N2C(C(C)=O)=NN(c3ccc(Cl)cc3)C2c2sccc2C)cc1 (configuration not stated)	17*	9	5	7	-4
Cc1ccsc1C1C=C(c2cccc(Br)c2)Nc2ncnn21 (configuration not stated)	-8	3	81*[fluorescence artefact?]	3	-3
CCCn1nc(CC(=O)OCC)c2ccccc2c1=O	-3	0	0	-12	14
O=c1oc2ccc3ccccc3c2cc1-c1nnc(-c2ccccc2)o1	-2	-5	6	-4	3
CCSc1ncc(/C=N/Nc2ccc([N+](=O)[O-])cc2)n1C	-1	6	66*[fluorescence artefact?]	4	-2
C=CCN1C(=O)S/C(=C\c2ccc(N3CCOCC3)cc2C)C1=O	4	-1	39*	4	-1
O=C1NC(c2ccco2)Nc2sc3c(c21)CCN(Cc1ccccc1)C3 (configuration not stated)	4	1	70*	11	-14
O=c1c(/C=C(\O)c2ccccc2)nc2ccccc2n1-c1ccccc1	-4	0	98*[fluorescence artefact?]	8	-6
CC(=O)Nc1nc2n(n1)C(c1ccc(F)cc1)C=C(c1ccccc1)N2 (configuration not stated)	-1	1	56*	-4	2
O=c1oc2ccccc2cc1-c1nc(-c2cccs2)cs1	-4	2	62*	0	-2
CCN(CC)CCNc1ncnc2c1[nH]c1ccc(OC)cc12	0	8	-1	-2	-1
O=C(NCc1ccccc1C(F)(F)F)C1CC(c2ccccc2[N+](=O)[O-])=NO1 (configuration not stated)	9	-1	6	1	2
Cc1ccc2c(c1)CCCN2C(=O)c1cc2ccccc2oc1=O	2	0	4	14	-14
CCCCCCc1cc2cc(C(=O)NCc3ccccc3)c(=N)oc2cc1O	-7	0	104*[fluorescence artefact?]	8	-8
CN1CCc2c(sc3c2C(=O)NC(c2ccco2)N3)C1 (configuration not stated)	-6	13	28	7	-4
CCn1c(COc2ccc(C)cc2)nnc1SCC(=O)Nc1ccc2c(c1)OCCO2	1	-4	10	0	-2
CC1(C)NC(=O)N(CCOCCOc2c(Cl)cc(Cl)cc2Cl)C1=O	-2	0	3	-1	5
COc1ccc2[nH]c(=O)c(CNc3cccc(C)c3)cc2c1	0	7	57*	2	0
COCCNC(=O)c1c(NC(=O)c2nc(SC)ncc2Cl)sc2c1CCCC2	-4	0	4	3	-5
O=C1CC(=C2c3ccccc3-c3ccccc32)C(=O)N1CCN1CCN(c2cccc(Cl)c2)CC1	-3	2	9	25*	-24
